Measurements published in ChEMBL document CHEMBL3865819, “Myrsinane, Premyrsinane, and Cyclomyrsinane Diterpenes from Euphorbia falcata as Potassium Ion Channel Inhibitors with Selective G Protein-Activated Inwardly Rectifying Ion Channel (GIRK) Blocking Effects” (J Nat Prod, 2016).

Key:
Format in all cases: cell-based
[1] = biological target: T1, hERG (KCNH2) (Homo sapiens, UniProt Q12809); experiment: Inhibition of human ERG expressed in HEK293 cells assessed as decrease in channel current at 30 uM after 3 mins at -80 mV holding potential by automated patch-clamp electrophysiology assay; details: HEK293 cells that express hERG
In short: (§1)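 HEK-293 cells stably transfected with hERG (Kv11.1), whole-cell automated planar patch clamp. External solution 4 mM KCl, pH 7.4; internal KCl/KF/EGTA, pH 7.2. Protocol: 100 ms −40 mV reference step, 3 s at 20 mV, then 1 s at −40 mV for the outward tail current. After control, 3, 10, 30 μM cumulative, ~3 min each; amitriptyline 10 μM reference, then wash-out; two or three cells; DMSO ≤0.3% final.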

[2] = biological target: T2, Kir3.1/Kir3.4 (Homo sapiens) (UniProt P48549+P48544); experiment: Inhibition of GTPgammaS-induced activation of GIRK1/4 (unknown origin) expressed in HEK293 cells assessed as decrease in channel current at 1 uM after 2 mins at -40 mV holding potential by automated patch-clamp electrophysiology assay
In short: (§2)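 Whole-cell automated planar patch clamp on HEK-293 cells stably expressing GIRK1/4 (Kir3.1/3.4). Internal solution carries 0.9 mM GTPγS to activate channels; bath switched from 4 mM K+ to high-K+ (25 mM KCl) external, pH 7.4. Step to 60 mV, ramp to −140 mV, 100 ms at −140 mV, ~0.1 Hz; inward current read at −140 mV. After 3 min control, 1 then 10 μM for ~2 min each; K+-free solution baseline; two to three cells.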

[3] = biological target: T2, Kir3.1/Kir3.4 (Homo sapiens); experiment: Inhibition of GTPgammaS-induced activation of GIRK1/4 (unknown origin) expressed in HEK293 cells assessed as decrease in channel current at 10 uM after 2 mins at -40 mV holding potential by automated patch-clamp electrophysiology assay; in short: as §2
[4] = biological target: T1, hERG (KCNH2); experiment: Inhibition of human ERG expressed in HEK293 cells assessed as decrease in channel current at 3 uM after 3 mins at -80 mV holding potential by automated patch-clamp electrophysiology assay; details: HEK293 cells that express hERG; in short: as §1
[5] = biological target: T1, hERG (KCNH2); experiment: Inhibition of human ERG expressed in HEK293 cells assessed as decrease in channel current at 10 uM after 3 mins at -80 mV holding potential by automated patch-clamp electrophysiology assay; details: HEK293 cells that express hERG; in short: as §1

T1 sequence (Q12809 whole entry): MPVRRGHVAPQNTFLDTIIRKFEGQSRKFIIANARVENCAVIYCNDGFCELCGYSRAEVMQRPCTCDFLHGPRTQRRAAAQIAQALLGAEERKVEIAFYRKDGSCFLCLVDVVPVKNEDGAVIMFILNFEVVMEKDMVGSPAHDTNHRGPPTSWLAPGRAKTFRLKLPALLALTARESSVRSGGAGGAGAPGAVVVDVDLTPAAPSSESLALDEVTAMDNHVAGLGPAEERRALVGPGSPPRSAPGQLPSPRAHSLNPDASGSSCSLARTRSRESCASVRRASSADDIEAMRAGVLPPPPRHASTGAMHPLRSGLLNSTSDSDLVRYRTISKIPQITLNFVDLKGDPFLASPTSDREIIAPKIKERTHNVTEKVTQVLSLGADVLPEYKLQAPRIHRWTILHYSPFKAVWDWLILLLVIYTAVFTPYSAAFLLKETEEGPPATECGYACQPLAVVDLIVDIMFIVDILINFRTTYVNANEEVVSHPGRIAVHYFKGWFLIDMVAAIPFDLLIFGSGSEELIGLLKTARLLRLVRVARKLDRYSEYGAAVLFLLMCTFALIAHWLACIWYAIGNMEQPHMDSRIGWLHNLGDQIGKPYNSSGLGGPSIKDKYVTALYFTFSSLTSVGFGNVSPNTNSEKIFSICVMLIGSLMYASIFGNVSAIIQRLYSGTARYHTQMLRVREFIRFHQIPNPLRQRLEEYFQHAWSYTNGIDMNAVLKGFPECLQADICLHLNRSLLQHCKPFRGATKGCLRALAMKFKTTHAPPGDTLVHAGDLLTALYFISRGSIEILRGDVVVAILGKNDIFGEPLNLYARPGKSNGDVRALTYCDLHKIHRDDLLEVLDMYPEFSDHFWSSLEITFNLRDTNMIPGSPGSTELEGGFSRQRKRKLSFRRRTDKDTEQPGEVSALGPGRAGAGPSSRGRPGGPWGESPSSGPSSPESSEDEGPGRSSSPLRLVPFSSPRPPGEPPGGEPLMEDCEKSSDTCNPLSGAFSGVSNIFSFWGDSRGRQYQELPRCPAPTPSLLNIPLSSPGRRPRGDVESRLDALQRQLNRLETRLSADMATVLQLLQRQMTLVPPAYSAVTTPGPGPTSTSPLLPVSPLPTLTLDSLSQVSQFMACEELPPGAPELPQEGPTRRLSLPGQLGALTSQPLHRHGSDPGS

Row | SMILES | inhibition at 0.05 h, 30 µM [1] | inhibition [2] | inhibition [3] | inhibition at 0.05 h, 3 µM [4] | inhibition at 0.05 h, 10 µM [5]
1 | CCC(=O)O[C@@H]1[C@@H]2[C@@H](OC(C)=O)[C@@]34CO[C@@](C)([C@H](OC(C)=O)[C@@]2(OC(C)=O)C[C@H]1C)[C@@H]3[C@@H]1[C@@H](C[C@]1(C)OC(C)=O)[C@@H](OC(=O)C(C)C)C4=O | 33% | 30% | 70% | 0% | 23%
2 | CC(=O)OC[C@@]12[C@H](OC(=O)c3ccccc3)[C@H]3[C@@H](OC(=O)C(C)C)[C@@H](C)C[C@]3(OC(C)=O)C(=O)[C@@]3(C)OC(C)(C)[C@@H](C=C[C@H]1OC(C)=O)[C@H]23 | 43% | 26% | 61% | 13% | 24%
3 | CCC(C)C(=O)O[C@H]1C(=O)[C@@]23CO[C@@](C)([C@H](OC(C)=O)[C@@]4(OC(C)=O)C[C@](C)(OC(=O)c5ccccc5)[C@H](OC(=O)C(C)C)[C@@H]4[C@H]2OC(C)=O)[C@@H]3[C@@H]2[C@H]1C[C@]2(C)OC(C)=O (stereo not given in full) | 40% | 26% | 70% | 14% | 30%
4 | CC(=O)O[C@@H]1[C@H]2[C@@H](OC(=O)C(C)C)[C@@](C)(OC(=O)c3cccnc3)C[C@]2(OC(C)=O)[C@@H](OC(C)=O)[C@]2(C)OC[C@]13C(=O)[C@H](OC(=O)C(C)C)[C@@H]1C[C@](C)(OC(C)=O)[C@@H]1[C@@H]23 | 30% | 8% | 57% | 8% | 19%
5 | CCC(=O)O[C@@H]1[C@@H]2[C@@H](OC(C)=O)[C@@]34CO[C@@](C)([C@H](OC(C)=O)[C@@]2(OC(C)=O)C[C@]1(C)O)[C@@H]3[C@@H]1[C@@H](C[C@]1(C)OC(C)=O)[C@@H](OC(=O)C(C)CC)C4=O (stereo not given in full) | 33% | 11% | 24% | 8% | 20%
6 | CCC(C)C(=O)O[C@H]1C(=O)[C@@]23CO[C@@](C)([C@H](OC(C)=O)[C@@]4(OC(C)=O)C[C@](C)(O)[C@H](OC(=O)C(C)C)[C@@H]4[C@H]2OC(C)=O)[C@@H]3[C@@H]2[C@H]1C[C@]2(C)OC(C)=O (stereo not given in full) | 32% | 14% | 26% | 12% | 22%
7 | CC(=O)O[C@@H]1[C@H]2[C@@H](OC(=O)C(C)C)[C@@](C)(OC(=O)c3ccccc3)C[C@]2(OC(C)=O)[C@@H](OC(C)=O)[C@]2(C)OC[C@]13C(=O)[C@H](OC(=O)C(C)C)[C@@H]1C[C@](C)(OC(C)=O)[C@@H]1[C@@H]23 | 53% | 33% | 77% | 14% | 24%
8 | CCC(=O)O[C@@H]1[C@@H]2[C@@H](OC(C)=O)[C@@]34CO[C@@](C)([C@H](OC(C)=O)[C@@]2(OC(C)=O)C[C@]1(C)OC(=O)c1ccccc1)[C@@H]3[C@@H]1[C@@H](C[C@]1(C)OC(C)=O)[C@@H](OC(=O)C(C)CC)C4=O (stereo not given in full) | 52% | 20% | 64% | 16% | 31%
9 | CC(=O)O[C@@H]1C=C[C@H]2[C@@H]3[C@]1(COC(=O)C(C)C)[C@H](OC(=O)c1ccccc1)[C@H]1[C@@H](OC(=O)C(C)C)[C@@H](C)C[C@]1(O)C(=O)[C@@]3(C)OC2(C)C | 46% | 21% | 54% | 20% | 33%
10 | CCC(=O)O[C@@H]1[C@@H]2[C@@H](OC(=O)c3ccccc3)[C@@]3(COC(=O)C(C)C)[C@H]4[C@H](C=C[C@H]3OC(C)=O)C(C)(C)O[C@]4(C)C(=O)[C@@]2(OC(C)=O)C[C@@H]1C | 40% | 21% | 47% | 11% | 24%
11 | CCCCCC(=O)O[C@@H]1[C@@H]2[C@@H](O)[C@]34CC[C@H]5[C@@H]([C@H]3[C@@](C)(OC4)[C@H](OC(C)=O)[C@@]2(O)C[C@@H]1C)C5(C)C | 55% | 30% | 69% | 19% | 40%
12 | CC(=O)OC1O[C@@]2(C)[C@H](OC(=O)c3ccccc3)[C@@]3(OC(C)=O)C[C@H](C)[C@H](OC(=O)C(C)C)[C@@H]3[C@@H](OC(C)=O)[C@@]13[C@H](OC(=O)c1cccnc1)C[C@H]1[C@@H]([C@@H]23)C1(C)C (stereo not given in full) | 78% | 18% | 37% | 48% | 68%
13 | CC(=O)O[C@@H]1C[C@H]2[C@@H]([C@@H]3[C@]1(COC(=O)c1cccnc1)[C@H](OC(=O)c1ccccc1)[C@H]1[C@@H](OC(=O)C(C)C)[C@@H](C)C[C@]1(O)C(=O)[C@@]3(C)OC(C)=O)C2(C)C | 53% | 28% | 48% | 14% | 29%
14 | CCC(=O)O[C@@H]1[C@@H]2[C@@H](OC(C)=O)[C@@]34CO[C@@](C)([C@H](OC(C)=O)[C@@]2(OC(C)=O)C[C@]1(C)OC(=O)c1cccnc1)[C@@H]3[C@@H]1[C@@H](C[C@]1(C)OC(C)=O)[C@@H](OC(=O)C(C)C)C4=O | 42% | 35% | 65% | 11% | 22%
15 | CCC(C)C(=O)O[C@H]1C(=O)[C@@]23CO[C@@](C)([C@H](OC(C)=O)[C@@]4(OC(C)=O)C[C@](C)(OC(=O)c5cccnc5)[C@H](OC(=O)C(C)C)[C@@H]4[C@H]2OC(C)=O)[C@@H]3[C@@H]2[C@H]1C[C@]2(C)OC(C)=O (stereo not given in full) | 82% | 23% | 69% | 20% | 54%
16 | CCC(=O)O[C@@H]1[C@@H]2[C@@H](OC(C)=O)[C@@]34CO[C@@](C)([C@H](OC(C)=O)[C@@]2(O)C[C@@H]1C)[C@@H]3[C@@H]1[C@@H](C[C@]1(C)OC(C)=O)[C@@H](OC(=O)c1ccccc1)C4=O | 45% | 19% | 54% | 12% | 21%
